A selection: hits, their analogues and other compounds. The true share with any hit is near 1.9%.
NadD inh: NadD (S. aureus) enzyme inhibition; AID 602399; 360,000 compounds, 0.78% hits; purified NadD enzyme, colorimetric absorbance read-out; inhibition, % at 20 µM; in the data active = inhibition above about 26%
IMP-1 inh-1: blocks Pseudomonas aeruginosa IMP-1 metallo-beta-lactamase. purified IMP-1, nitrocefin hydrolysis, epi-absorbance fluorescence. inhibition, % at 5.6 µM. 290,000 compounds, 0.45% hits;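 active = inhibition above the mean plus 3 SD of all compounds in the same screening run, cut at about 4.5% in these data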;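 also: 0% = IMP-1 with DMSO and 100% = DMSO wells lacking enzyme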
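assay system = purified recombinant IMP-1 metallo-beta-lactamase enzyme | schedule = 15 min preincubation plus 25 min reaction at 25 °C | signal = Epi-absorbance fluorescence, 480 nm excitation, 530 nm emission | read-out basis = percent inhibition from optical density relative to buffer-blank wells | controls = IMP-1 with DMSO as 0%, enzyme-free DMSO as 100%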
HCV core dimer: HCV core protein dimerization inhibition; TR-FRET GST/Flag-core106 dimerization, 1536-well; inhibition, % at 5 µM; 300,000 compounds, 0.33% hits;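 active = inhibition above the mean of all tested compounds plus 3 SD, set per screening campaign, cut at about 45% in these data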
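Assay system: Tagged HCV core106 pair (GST and Flag) | Buffer or medium: KF-containing HEPES buffer, pH 7.45, DTT, CHAPS, BSA | Also added: Eu donor and XL665 acceptor anti-tag antibodies | Dosing: One concentration, 5 µM, in 0.5% DMSO | Timing: 4 h at 22.5 °C | Technique: TR-FRET 671 and 617 nm emission | Repeats: Singlicate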
VIM-2 inh: inhibitors of Pseudomonas aeruginosa VIM-2 metallo-beta-lactamase; inhibition, % at 5.6 µM; purified VIM-2, nitrocefin hydrolysis, epi-absorbance fluorescence; 290,000 compounds, 0.89% hits;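 active = inhibition above the mean of all tested compounds plus 3 SD, cutoff set per screening run, cut at about 7.5% in these data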;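 also: red hydrolysis product quenches plate fluorescence so inhibitors raise well fluorescence; 0% = enzyme with DMSO and 100% = DMSO without enzyme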
IMP-1 inh-2: selectivity counter-screen for VIM-2 inhibitors: IMP-1 metallo-beta-lactamase inhibitors | shares compounds with VIM-2 inh | purified IMP-1, nitrocefin hydrolysis, epi-absorbance fluorescence | inhibition, % at 5.6 µM | 1,300 tested, under 10 active | AID 1856; call rule not given here;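 also: 0% = enzyme with vehicle and 100% = vehicle without enzyme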
VIM-2 FRET ctr: counter-screen for VIM-2 inhibitors: epi-absorbance artifacts via FRET; shares compounds with VIM-2 inh; purified VIM-2, CCF2 FRET substrate hydrolysis; inhibition, % at 5.6 µM; 1,300 compounds, 23% hits;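 active = inhibition above the mean of all tested compounds plus 3 SD, cut at about 19% in these data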;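 also: 0% = VIM-2 plus DMSO and 100% = no enzyme wells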
TEM-1 inh: TEM-1 inhibition, counter-screen for VIM-2 inhibitors; shares compounds with VIM-2 inh; Purified TEM-1, nitrocefin hydrolysis, epi-absorbance fluorescence; inhibition, % at 5.6 µM; 1,300 compounds, 3% hits;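 active = inhibition above that campaign's mean inhibition plus 3 SD, cut at about 0.46% in these data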;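 also: 0% = TEM-1 with DMSO and 100% = TEM-1 with 100 µM potassium clavulanate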
Target sequence (P62593 whole entry, looked up): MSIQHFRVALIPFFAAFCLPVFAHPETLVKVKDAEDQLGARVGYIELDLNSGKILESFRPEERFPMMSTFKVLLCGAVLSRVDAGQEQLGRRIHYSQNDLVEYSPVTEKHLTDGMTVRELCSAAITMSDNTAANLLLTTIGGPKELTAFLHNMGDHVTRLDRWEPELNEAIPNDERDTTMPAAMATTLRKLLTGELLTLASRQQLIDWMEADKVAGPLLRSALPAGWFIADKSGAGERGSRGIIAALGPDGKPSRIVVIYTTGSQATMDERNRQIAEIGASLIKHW
VIM-2 inh conf: confirmation of P. aeruginosa VIM-2 metallo-beta-lactamase inhibitors; shares compounds with VIM-2 inh; purified VIM-2, nitrocefin hydrolysis, epi-absorbance; inhibition, % at 5.6 µM; 1,300 compounds, 96% hits;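 active = inhibition of the VIM-2 beta-lactamase enzyme above about 11% from the earlier first-round screen, limit read from the data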;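 also: 0% = VIM-2 with DMSO and 100% = buffer wells without enzyme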
Starred values were filed as active, the others as inactive; . = no result shown.

SMILES	NadD inh	IMP-1 inh-1	HCV core dimer	VIM-2 inh	IMP-1 inh-2	VIM-2 FRET ctr	TEM-1 inh	VIM-2 inh conf
O=[N+]([O-])c1ccc(Cl)c(NC2=NCCCCC2)c1	-6	-2	0	-1	.	.	.	.
C=C(C)CC1N(c2cccc(OC)c2)C(=O)C2C(C(=O)O)C3C=CC21O3 (stereo not drawn)	-4	-2	2	1	.	.	.	.
CCCCN(CC)CCCNC(=O)c1cc2c(-c3ccc(OC)c(OC)c3)nn(C)c2s1	-16	-4	-2	13*	-3	1	-5	24*
COc1ccc(-c2cc(C(F)(F)F)nc(N3CCN(C)CC3)n2)cc1	-11	-4	-9	17*	-2	36*	-7	25*
O=C1CCCC/C1=C/Nc1cccc(C(F)(F)F)c1	-2	-3	1	13*	-2	30*	1.4*	25*
CCN(CC)C(=O)CSc1nc2ccc(NC(=O)CSc3nccn3C)cc2s1	12	-3	10	21*	-3	52*	-7	36*
Cc1cccn2c(=O)c3cc(C(=O)NCCN4CCOCC4)n(C)c3nc12	1	-1	-1	19*	-3	-2	-8	28*
COc1ccc(-c2cc(C(F)(F)F)n3nc(C(=O)NCCCn4ccnc4)cc3n2)cc1	7	-3	1	29*	-2	-13	-6	48*
O=[N+]([O-])c1ccc(-c2ccc(/C=N/n3cnnc3)o2)c(Br)c1	-1	-3	4	45*	-2	7	-3	57*
O=C(COc1ccc2c(c1)oc(=O)c1ccccc12)NCCCN1CCOCC1	-3	-2	7	20*	-3	3	-8	33*
Cn1cc(S(=O)(=O)NC2CCCCC2)c(=O)n(C)c1=O	-4	.	1	.	.	.	.	.
C[C@@H]1CN([C@@H](C)CO)C(=O)c2cc(Br)cnc2O[C@@H]1CN(C)S(C)(=O)=O	-6	.	.	.	.	.	.	.
C[C@H](CO)N1C[C@H](C)[C@H](CN(C)S(=O)(=O)c2cccs2)OCc2cnnn2CCCC1=O	-3	.	.	.	.	.	.	.
CCn1c(=O)c2cc(C(=O)N3CCCC3)sc2c2ccccc21	.	-4	.	-1	.	.	.	.
CCN(CC)c1nc(Oc2ccc(C(=O)NN)cc2)nc(Oc2ccc(C(=O)NN)cc2)n1	7	-3	.	70*	-4	8	-7	82*
O=C(CSc1nnc(NC(=O)c2cccc(F)c2)s1)NCc1ccco1	-1	-2	0	33*	-4	54*	-4	39*
Cc1ccc(-c2nn(C)c(=O)c3ccccc23)cc1S(=O)(=O)NCCN1CCOCC1	0	-8	5	14*	-3	-1	-5	28*
CCn1c(=O)c2cc(C(=O)NCCN(C)C)sc2c2ccccc21	-8	-1	0	13*	-2	1	-5	20*
CCOC(=O)c1ccc(NC(=O)CCNC(=O)c2ccc([N+](=O)[O-])cc2)cc1	-5	-4	1	0	.	.	.	.
O=C(CSc1nccc(=O)[nH]1)Nc1ccc2ccccc2c1	-3	.	.	.	.	.	.	.
O=C(Nc1ccccn1)NC1CCS(=O)(=O)C1 (stereo not drawn)	-2	-3	4	0	.	.	.	.
O=C(Nc1ccccc1-c1ccccc1)c1ccc(NC(=O)c2ccco2)cc1	-2	-1	2	-1	.	.	.	.
COc1cc(C(=O)N/N=C/c2coc3ccccc3c2=O)cc(OC)c1OC	1	4	9	18*	2	31*	-5	19*
Cc1ccc([N+](=O)[O-])cc1S(=O)(=O)Nc1ccc(N2CCOCC2)cc1	-7	-1	-4	1	.	.	.	.
COc1ccccc1C(=O)Nc1ccnn1C1CCN(Cc2cnn(C)c2C)CC1	1	0	1	57*	-4	1	-6	0
SMILES	NadD inh	IMP-1 inh-1	HCV core dimer	VIM-2 inh	IMP-1 inh-2	VIM-2 FRET ctr	TEM-1 inh	VIM-2 inh conf
CC(Oc1cc2oc(=O)c3c(c2cc1Cl)CCCC3)C(=O)NCCN1CCOCC1 (stereo not drawn)	5	1	-4	13*	-4	-3	-5	15*
NC(c1csc(Nc2ccccn2)n1)c1ccccc1Cl (stereo not drawn)	1	.	.	.	.	.	.	.
Cc1cc(C)n2nc(/C(C#N)=C/c3ccccn3)c(C#N)c2n1	2	0	-11	45*	-3	-28	-8	7.7*
CCOc1cc(N2CCOCC2)c(OCC)cc1NC(=O)c1ccc(-n2ccnc2)c([N+](=O)[O-])c1	6	-4	-10	68*	-3	-7	-6	75*
CC1CN(S(=O)(=O)c2ccc(C(=O)OCc3ccc(C#N)cc3)cc2)CC(C)O1 (stereo not drawn)	-1	.	.	.	.	.	.	.
CCN1CCN(C(CNS(=O)(=O)c2ccc(Cl)cc2)c2cccnc2)CC1 (stereo not drawn)	-2	-4	3	-2	.	.	.	.
Cc1cc(=O)oc2c3c(cc(OCC(=O)NCCCn4ccnc4)c12)OC(C)(C)CC3	-1	1	0	15*	-2	-7	-1	22*
COc1ccc(N(CC(=O)NC2CCCCCC2)S(=O)(=O)c2ccccc2)cc1Cl	-2	-2	9	1	.	.	.	.
CCOC(=O)[C@@H]1[C@H]2COc3cc(OC)ccc3[C@H]2N2C(=O)N(c3cccc(F)c3)C(=O)[C@@]12C	-17	.	.	.	.	.	.	.
COc1ccc(N2C(=O)CC(S/C(N)=N/N=C/c3ccnc4ccccc34)C2=O)cc1 (stereo not drawn)	.	-4	-8	-6	.	.	.	.
CCN1CCN(C(=O)CCc2nc3ccccc3c(=O)[nH]2)CC1	-7	0	-1	21*	-3	-2	-5	43*
Cc1n[nH]c(C)c1CCCCOc1ccc([N+](=O)[O-])cc1	1	-2	6	20*	-3	47*	-7	30*
CN(C)CCCNc1ccc(-c2nn(C)c(=O)c3ccccc23)cc1[N+](=O)[O-]	-5	-1	-1	61*	-3	2	-8	71*
COC(=O)c1c(C)cc(C)n2c1nc1ccccc12	3	-4	-6	15*	-3	-10	-4	28*
S=c1[nH]nc(-c2cc(-c3ccccc3)n[nH]2)n1/N=C/c1c(Cl)cccc1Cl	26	-3	6	-3	.	.	.	.
O=C(CNC(=O)c1ccc(N2C(=O)c3ccccc3C2=O)cc1)OCC(=O)c1ccc(Cl)cc1	10	-3	14	-3	.	.	.	.
COc1cc(Br)cc2cc(C(=O)OC3CCN(C)CC3)c(=O)oc12	-9	-1	6	14*	-3	1	-6	22*
